In ChEMBL document CHEMBL3351625, “Ethyl 2-(benzylidene)-7-methyl-3-oxo-2,3-dihydro-5H-thiazolo[3,2-a]pyrimidine-6-carboxylate analogues as a new scaffold for protein kinase casein kinase 2 inhibitor” (Bioorg Med Chem, 2014):

How the values were obtained:
[1] = target: Mitogen-activated protein kinase 9 (Homo sapiens) (UniProt P45984); experiment: Inhibition of human JNK2alpha2 assessed as residual activity at 10 uM by KinaseProfiler assay
Summary of the method: (§1)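 Radioactive phosphorylation assays were run by an outsourced profiling service. Each of 31 human kinases was tested with inhibitor at 10 µM. Residual activity is expressed as a percentage of the mean activity in positive-control wells, which contained all reaction components except inhibitor plus DMSO as solvent control.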

[2] = target: Mitogen-activated protein kinase 14 (Homo sapiens) (UniProt Q16539); experiment: Inhibition of human SAPK2a assessed as residual activity at 10 uM by KinaseProfiler assay; summary of the method: as §1
[3] = target: Mitogen-activated protein kinase 8 (Homo sapiens) (UniProt P45983); experiment: Inhibition of human JNK1alpha1 assessed as residual activity at 10 uM by KinaseProfiler assay; summary of the method: as §1
[4] = target: MAP kinase-activated protein kinase 3 (Homo sapiens) (UniProt Q16644); experiment: Inhibition of human MAPKAP-K3 assessed as residual activity at 10 uM by KinaseProfiler assay; summary of the method: as §1
[5] = target: RAC-alpha serine/threonine-protein kinase (Homo sapiens) (UniProt P31749); experiment: Inhibition of human PKBalpha assessed as residual activity at 10 uM by KinaseProfiler assay; summary of the method: as §1
[6] = target: Tyrosine-protein kinase SYK (Homo sapiens) (UniProt P43405); experiment: Inhibition of human Syk assessed as residual activity at 10 uM by KinaseProfiler assay; summary of the method: as §1
[7] = target: T1, MAP kinase-activated protein kinase 5 (Homo sapiens) (UniProt Q8IW41); experiment: Inhibition of human PRAK assessed as residual activity at 10 uM by KinaseProfiler assay; summary of the method: as §1
T1 sequence (whole entry): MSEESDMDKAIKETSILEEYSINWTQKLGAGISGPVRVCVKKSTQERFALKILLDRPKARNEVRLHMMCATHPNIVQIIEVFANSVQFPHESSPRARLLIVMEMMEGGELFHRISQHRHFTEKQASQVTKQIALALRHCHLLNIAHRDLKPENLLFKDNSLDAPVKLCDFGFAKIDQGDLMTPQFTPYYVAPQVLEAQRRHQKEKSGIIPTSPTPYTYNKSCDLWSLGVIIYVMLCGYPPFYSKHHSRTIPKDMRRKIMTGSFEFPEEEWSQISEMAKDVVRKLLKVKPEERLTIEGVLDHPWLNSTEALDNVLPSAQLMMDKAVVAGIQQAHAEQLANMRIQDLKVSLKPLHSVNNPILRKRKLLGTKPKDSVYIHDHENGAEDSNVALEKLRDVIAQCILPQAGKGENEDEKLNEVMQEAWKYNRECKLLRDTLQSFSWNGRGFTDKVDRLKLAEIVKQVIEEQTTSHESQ

[8] = target: Tyrosine-protein kinase Lyn (Homo sapiens) (UniProt P07948); experiment: Inhibition of human Lyn assessed as residual activity at 10 uM by KinaseProfiler assay; summary of the method: as §1
[9] = target: Tyrosine-protein kinase Lck (Homo sapiens) (UniProt P06239); experiment: Inhibition of human Lck assessed as residual activity at 10 uM by KinaseProfiler assay; summary of the method: as §1
[10] = target: MAP kinase-activated protein kinase 2 (Homo sapiens) (UniProt P49137); experiment: Inhibition of human MAPKAP-K2 assessed as residual activity at 10 uM by KinaseProfiler assay; summary of the method: as §1
[11] = target: T2, Mitogen-activated protein kinase 12 (Homo sapiens) (UniProt P53778); experiment: Inhibition of human SAPK3 assessed as residual activity at 10 uM by KinaseProfiler assay; summary of the method: as §1
T2 sequence (whole entry): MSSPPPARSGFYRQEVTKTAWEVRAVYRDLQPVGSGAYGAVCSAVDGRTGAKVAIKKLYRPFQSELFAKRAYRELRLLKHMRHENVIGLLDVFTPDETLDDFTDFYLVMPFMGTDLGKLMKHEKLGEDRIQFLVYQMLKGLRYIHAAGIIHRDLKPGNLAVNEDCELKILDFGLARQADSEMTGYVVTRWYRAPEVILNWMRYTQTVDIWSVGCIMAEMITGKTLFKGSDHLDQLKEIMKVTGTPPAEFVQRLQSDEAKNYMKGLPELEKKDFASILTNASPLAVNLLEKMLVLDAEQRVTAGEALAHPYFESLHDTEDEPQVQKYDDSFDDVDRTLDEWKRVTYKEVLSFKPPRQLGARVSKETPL

[12] = target: T3, Serine/threonine-protein kinase Sgk1 (Homo sapiens) (UniProt O00141); experiment: Inhibition of human SGK assessed as residual activity at 10 uM by KinaseProfiler assay; summary of the method: as §1
T3 sequence (whole entry): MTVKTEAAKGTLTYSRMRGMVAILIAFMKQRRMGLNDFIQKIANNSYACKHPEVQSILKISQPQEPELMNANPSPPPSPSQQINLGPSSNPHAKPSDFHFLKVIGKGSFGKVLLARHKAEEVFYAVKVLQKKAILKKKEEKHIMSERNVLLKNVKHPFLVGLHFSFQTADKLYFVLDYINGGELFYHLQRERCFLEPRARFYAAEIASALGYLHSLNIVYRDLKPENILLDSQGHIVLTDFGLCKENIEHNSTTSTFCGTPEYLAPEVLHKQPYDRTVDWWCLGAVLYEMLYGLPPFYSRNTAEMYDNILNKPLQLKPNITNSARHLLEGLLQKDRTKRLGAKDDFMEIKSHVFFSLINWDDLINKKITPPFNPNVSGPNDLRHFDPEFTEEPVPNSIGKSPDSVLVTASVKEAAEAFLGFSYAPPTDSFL

[13] = target: T4, Mitogen-activated protein kinase 13 (Homo sapiens) (UniProt O15264); experiment: Inhibition of human SAPK4 assessed as residual activity at 10 uM by KinaseProfiler assay; summary of the method: as §1
T4 sequence (whole entry): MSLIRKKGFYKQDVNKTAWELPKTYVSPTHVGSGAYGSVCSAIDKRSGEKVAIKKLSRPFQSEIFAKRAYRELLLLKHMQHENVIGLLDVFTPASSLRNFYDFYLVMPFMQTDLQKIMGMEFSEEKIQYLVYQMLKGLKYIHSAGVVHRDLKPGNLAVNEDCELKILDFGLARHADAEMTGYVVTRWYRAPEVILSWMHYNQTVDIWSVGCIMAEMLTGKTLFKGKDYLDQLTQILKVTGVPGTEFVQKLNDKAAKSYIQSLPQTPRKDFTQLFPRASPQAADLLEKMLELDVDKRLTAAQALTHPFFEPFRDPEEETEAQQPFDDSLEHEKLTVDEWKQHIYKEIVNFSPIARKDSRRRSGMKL

Homo sapiens = species on record: Homo sapiens; experiment: Inhibition of human CK1 assessed as residual activity at 10 uM by KinaseProfiler assay; summary of the method: as §1
[14] = target: Mitogen-activated protein kinase 11 (Homo sapiens) (UniProt Q15759); experiment: Inhibition of human SAPK2b assessed as residual activity at 10 uM by KinaseProfiler assay; summary of the method: as §1
[15] = target: Rho-associated protein kinase 2 (Homo sapiens) (UniProt O75116); experiment: Inhibition of human ROCK2 assessed as residual activity at 10 uM by KinaseProfiler assay; summary of the method: as §1
[16] = target: Glycogen synthase kinase-3 beta (Homo sapiens) (UniProt P49841); experiment: Inhibition of human GSK3beta assessed as residual activity at 10 uM by KinaseProfiler assay; summary of the method: as §1
Chain of Glycogen synthase kinase-3 beta (Homo sapiens) (P49841 whole entry, looked up): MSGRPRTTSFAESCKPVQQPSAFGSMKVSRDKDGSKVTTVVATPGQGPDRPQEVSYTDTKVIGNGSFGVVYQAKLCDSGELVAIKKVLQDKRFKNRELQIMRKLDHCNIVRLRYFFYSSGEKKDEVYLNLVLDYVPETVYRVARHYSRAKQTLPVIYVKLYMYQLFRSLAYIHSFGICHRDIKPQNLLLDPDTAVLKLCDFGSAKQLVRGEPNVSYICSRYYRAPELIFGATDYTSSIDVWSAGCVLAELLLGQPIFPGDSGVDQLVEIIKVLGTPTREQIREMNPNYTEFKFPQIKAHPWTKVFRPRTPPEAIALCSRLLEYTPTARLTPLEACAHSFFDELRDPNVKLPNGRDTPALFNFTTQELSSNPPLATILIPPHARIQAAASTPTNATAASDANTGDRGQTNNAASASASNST

Chain of MAP kinase-activated protein kinase 2 (Homo sapiens) (P49137 whole entry, looked up): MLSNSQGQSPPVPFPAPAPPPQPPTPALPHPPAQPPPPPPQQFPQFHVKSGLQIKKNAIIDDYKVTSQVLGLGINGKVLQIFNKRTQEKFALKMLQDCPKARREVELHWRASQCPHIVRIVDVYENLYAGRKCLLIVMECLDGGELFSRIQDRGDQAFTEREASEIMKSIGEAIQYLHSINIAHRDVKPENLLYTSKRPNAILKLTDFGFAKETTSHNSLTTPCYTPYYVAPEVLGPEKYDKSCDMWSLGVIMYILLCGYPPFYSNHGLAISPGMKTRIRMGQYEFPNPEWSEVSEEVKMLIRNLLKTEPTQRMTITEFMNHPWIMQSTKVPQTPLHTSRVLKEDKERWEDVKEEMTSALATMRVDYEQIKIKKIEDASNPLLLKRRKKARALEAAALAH
Chain of Mitogen-activated protein kinase 8 (Homo sapiens) (P45983 whole entry): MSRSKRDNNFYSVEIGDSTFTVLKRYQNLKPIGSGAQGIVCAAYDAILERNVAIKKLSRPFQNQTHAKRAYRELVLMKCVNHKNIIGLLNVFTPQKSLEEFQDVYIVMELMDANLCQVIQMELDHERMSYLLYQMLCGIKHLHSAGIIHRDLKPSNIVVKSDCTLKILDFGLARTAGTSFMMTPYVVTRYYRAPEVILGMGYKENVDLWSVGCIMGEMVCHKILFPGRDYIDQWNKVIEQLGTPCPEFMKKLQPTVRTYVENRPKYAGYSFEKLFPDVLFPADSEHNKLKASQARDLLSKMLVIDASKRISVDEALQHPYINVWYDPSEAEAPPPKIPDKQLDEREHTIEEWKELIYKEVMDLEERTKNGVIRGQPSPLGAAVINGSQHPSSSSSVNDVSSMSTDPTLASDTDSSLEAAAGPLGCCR
Chain of RAC-alpha serine/threonine-protein kinase (Homo sapiens) (P31749 whole entry): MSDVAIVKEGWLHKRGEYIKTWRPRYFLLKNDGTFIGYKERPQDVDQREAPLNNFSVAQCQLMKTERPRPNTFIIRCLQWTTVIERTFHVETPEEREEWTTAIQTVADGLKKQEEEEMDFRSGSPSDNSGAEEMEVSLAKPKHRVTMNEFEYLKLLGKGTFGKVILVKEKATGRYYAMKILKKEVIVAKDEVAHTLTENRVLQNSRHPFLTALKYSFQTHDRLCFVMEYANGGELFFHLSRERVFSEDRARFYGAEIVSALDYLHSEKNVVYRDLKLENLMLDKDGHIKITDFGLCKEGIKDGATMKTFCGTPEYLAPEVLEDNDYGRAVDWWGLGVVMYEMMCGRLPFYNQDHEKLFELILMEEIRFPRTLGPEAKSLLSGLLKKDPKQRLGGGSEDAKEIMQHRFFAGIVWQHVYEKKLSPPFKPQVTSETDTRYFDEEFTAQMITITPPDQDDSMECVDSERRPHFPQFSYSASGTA
Chain of Mitogen-activated protein kinase 9 (Homo sapiens) (P45984 whole entry, looked up): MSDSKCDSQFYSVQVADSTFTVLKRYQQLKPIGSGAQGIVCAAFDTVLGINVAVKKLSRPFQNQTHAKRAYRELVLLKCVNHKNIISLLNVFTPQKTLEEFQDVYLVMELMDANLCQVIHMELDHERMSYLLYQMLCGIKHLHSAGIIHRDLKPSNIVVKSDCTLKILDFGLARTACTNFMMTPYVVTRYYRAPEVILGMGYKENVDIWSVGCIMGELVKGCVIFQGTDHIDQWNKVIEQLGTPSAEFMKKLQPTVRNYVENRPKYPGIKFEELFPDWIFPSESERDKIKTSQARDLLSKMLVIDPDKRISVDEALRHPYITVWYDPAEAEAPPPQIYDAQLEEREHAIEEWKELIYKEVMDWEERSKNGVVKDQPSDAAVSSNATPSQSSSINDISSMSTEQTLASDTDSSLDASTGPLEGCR
Chain of Mitogen-activated protein kinase 14 (Homo sapiens) (Q16539 whole entry): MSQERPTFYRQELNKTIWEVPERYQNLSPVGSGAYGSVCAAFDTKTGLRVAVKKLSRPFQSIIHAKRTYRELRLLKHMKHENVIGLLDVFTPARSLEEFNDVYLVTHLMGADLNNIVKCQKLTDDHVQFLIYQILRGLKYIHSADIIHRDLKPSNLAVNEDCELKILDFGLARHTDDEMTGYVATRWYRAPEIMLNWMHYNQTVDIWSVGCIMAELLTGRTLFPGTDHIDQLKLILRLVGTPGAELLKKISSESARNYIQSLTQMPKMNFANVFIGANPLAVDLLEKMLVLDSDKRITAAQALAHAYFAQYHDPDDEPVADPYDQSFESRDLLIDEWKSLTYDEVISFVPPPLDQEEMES
Chain of Tyrosine-protein kinase Lck (Homo sapiens) (P06239 2-509 limits assumed): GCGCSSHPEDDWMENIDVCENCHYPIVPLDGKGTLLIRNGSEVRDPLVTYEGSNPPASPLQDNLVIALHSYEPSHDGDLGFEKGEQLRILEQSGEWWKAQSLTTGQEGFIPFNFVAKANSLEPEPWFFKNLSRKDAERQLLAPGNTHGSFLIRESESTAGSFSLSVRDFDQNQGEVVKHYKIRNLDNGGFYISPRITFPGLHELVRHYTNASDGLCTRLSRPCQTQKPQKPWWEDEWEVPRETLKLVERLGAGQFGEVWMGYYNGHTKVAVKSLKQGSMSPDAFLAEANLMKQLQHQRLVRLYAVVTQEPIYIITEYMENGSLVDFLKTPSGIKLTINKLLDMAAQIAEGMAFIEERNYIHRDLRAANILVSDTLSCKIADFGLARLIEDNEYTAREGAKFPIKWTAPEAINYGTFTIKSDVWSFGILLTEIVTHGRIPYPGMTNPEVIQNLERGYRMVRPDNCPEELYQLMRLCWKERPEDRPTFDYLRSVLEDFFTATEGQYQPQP
Chain of MAP kinase-activated protein kinase 3 (Homo sapiens) (Q16644 whole entry, looked up): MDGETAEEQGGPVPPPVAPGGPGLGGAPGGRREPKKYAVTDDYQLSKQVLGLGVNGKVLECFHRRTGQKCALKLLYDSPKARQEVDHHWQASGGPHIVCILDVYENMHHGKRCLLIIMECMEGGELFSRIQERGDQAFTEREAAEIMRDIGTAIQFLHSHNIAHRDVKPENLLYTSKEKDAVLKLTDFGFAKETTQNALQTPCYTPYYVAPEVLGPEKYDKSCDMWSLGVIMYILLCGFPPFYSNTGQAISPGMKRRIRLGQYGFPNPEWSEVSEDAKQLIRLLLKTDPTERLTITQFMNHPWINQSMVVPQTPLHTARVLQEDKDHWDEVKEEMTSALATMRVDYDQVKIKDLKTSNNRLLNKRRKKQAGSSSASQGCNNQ
Chain of Mitogen-activated protein kinase 11 (Homo sapiens) (Q15759 whole entry): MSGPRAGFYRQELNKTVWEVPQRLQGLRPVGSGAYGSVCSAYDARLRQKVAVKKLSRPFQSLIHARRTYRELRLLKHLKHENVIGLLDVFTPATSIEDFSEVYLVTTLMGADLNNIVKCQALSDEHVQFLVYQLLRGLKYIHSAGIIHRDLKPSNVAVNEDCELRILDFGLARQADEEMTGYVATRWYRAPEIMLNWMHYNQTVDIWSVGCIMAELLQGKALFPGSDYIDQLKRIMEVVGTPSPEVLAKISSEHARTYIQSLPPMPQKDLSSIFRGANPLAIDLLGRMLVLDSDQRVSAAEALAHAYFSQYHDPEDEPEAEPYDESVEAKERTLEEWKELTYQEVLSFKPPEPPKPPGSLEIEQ
Chain of Tyrosine-protein kinase Lyn (Homo sapiens) (P07948 2-512 limits assumed): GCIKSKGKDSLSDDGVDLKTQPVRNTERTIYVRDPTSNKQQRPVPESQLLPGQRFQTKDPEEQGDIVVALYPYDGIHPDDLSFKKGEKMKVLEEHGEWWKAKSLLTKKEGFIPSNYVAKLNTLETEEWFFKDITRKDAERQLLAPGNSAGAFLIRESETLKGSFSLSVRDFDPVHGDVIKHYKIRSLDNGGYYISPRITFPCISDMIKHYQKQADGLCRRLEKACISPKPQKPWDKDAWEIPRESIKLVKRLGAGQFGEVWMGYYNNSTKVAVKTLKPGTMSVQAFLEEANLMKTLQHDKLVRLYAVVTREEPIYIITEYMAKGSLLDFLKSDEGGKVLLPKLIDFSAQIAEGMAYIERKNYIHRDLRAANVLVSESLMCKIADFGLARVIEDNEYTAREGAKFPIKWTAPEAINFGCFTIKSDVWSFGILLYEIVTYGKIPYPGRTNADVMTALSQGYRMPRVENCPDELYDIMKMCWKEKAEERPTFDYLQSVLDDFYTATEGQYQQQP

Compound	Activity [1] [%]	Activity [2] [%]	Activity [3] [%]	Activity [4] [%]	Activity [5] [%]	Activity [6] [%]	Activity [7] [%]	Activity [8] [%]	Activity [9] [%]	Activity [10] [%]	Activity [11] [%]	Activity [12] [%]	Activity [13] [%]	Activity (Homo sapiens) [%]	Activity [14] [%]	Activity [15] [%]	Activity [16] [%]
CCOC(=O)C1=C(C)N=c2s/c(=C\c3ccc(O)c(O)c3)c(=O)n2C1c1ccc(Cl)cc1 (stereo unspecified)	91	72	101	117	90	77	36	20	57	98	69	85	79	50	114	89	52
CCOC(=O)C1=C(C)N=c2s/c(=C\c3cc(O)c(O)c(O)c3)c(=O)n2C1c1ccc(Cl)cc1 (stereo unspecified)	92	59	92	122	50	28	28	5	61	86	63	61	76	77	101	108	51
Brc1c(Br)c(Br)c2[nH]nnc2c1Br	50	99	51	95	61	87	60	113	78	78	29	65	106	51	112	73	42
